PubChem BioAssay AID1885 (Broad Institute, 2009)
The campaign covered roughly 300,000 compounds. About 4,400 (1.5%) were called active. Shown is part of a subset that was picked to be rich in actives. Values without a mark were called inactive.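 How the source made its calls: active means mean inhibition across valid replicates above about 55% (limit read from the data); inconclusive means mean below that limit but half or more replicates reach it; inactive means mean below it, under half of replicates reach it.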

Experiment: Trypanosoma cruzi replication blockers in host cells – luminescence, NIH3T3 host cells, primary screen (AID 1885);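 further: signal also drops with host cell toxicity which is not excluded here; 0% = plate median of DMSO wells and 100% = zero luminescence signal; higher percent means less beta-gal luminescence so fewer parasites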
Conditions: T. cruzi beta-gal in NIH3T3, luminescence, 90 h; hits give high values; concentration not given here
Procedure, shortened: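 Test system: β-gal T. cruzi (Tulahuen C4) inside NIH/3T3 cells / Quantity: 5,000 cells/well / Measured by: luminescence from GalScreen with 0.05% NP40, read after 60 min / Medium: DMEM plus 2% FBS / Measure: parasite load inhibition, % / Reagent: Tulahuen C4 trypomastigotes, 5000/well / Schedule: co-culture of at least 90 h after 3 h attachment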

| Structure (SMILES) | inhibition |
| --- | --- |
| Cc1ccc(C(=O)NCC(=O)OCc2nnc(-c3ccccc3)o2)cc1 | 0.567% |
| CN1CCN(CC(=O)C23CC4CC(CC(C4)C2)C3)CC1 | 56.4% (active) |
| Cc1nn(C)c(C)c1CN(C(=O)CCc1nnc(Cc2c[nH]c3ccccc23)o1)C(C)C | 9.23% |
| CC1=C/C(=N\OS(=O)(=O)c2ccccc2)C=CC1=O | 68.7% (active) |
| O=C(Cc1ccc(S(=O)(=O)N2CCOCC2)s1)NCCOc1ccccc1F | 5.5% |
| COc1cccc(NC(=O)CN(C)C(=O)CSCc2nc3scc(-c4cccs4)c3c(=O)[nH]2)c1 | -4.78% |
| Cc1[nH]nc(-c2ccc(OCc3cnn(-c4ccccc4)c3)cc2O)c1Oc1ccc(Cl)cc1 | 57.6% (active) |
| CS(=O)(=O)c1ccc2nc(NC(=O)c3ccc(N4CCCC4=O)cc3)sc2c1 | 0.975% |
| Cc1ccc(C2CC(c3cccc(C)c3)n3nc(N)nc3N2)cc1 (configuration not stated) | 36.3% |
| Fc1ccc(CNCc2ccc(Br)cc2)cc1 | -7.54% |
| S=C(NCc1ccc(Cl)cc1)NC1CCCCC1 | 10.1% |
| O=C(N/N=C/c1ccccn1)c1cccnc1 | 3.75% |
| COc1ccc(C(C)NC(=O)C2CCCC2)cc1 (configuration not stated) | -4.14% |
| CCOc1cc(NC(=O)Nc2ccccc2)c(OCC)cc1NC(=O)CC | -28.4% |
| O=C(N1CCCC1)C12CC3CC(C1)CC(C(=O)N1CCCC1)(C3)C2 | -14.8% |
| CCOC(=O)N1CCC(N2Cc3cccc(C(=O)Nc4c(C)cccc4CC)c3C2=O)CC1 | 22% |
| COc1cccc(COc2ccc(N(C)S(=O)(=O)c3ccccc3)cc2)c1 | 9.64% |
| COc1ccccc1OCCNC(=O)c1cc([N+](=O)[O-])cc([N+](=O)[O-])c1 | 72.3% (active) |
| Cc1cccc(C)c1OCC(O)CN1CCCCC1 (configuration not stated) | -1.54% |
| CN(CC(=O)Nc1cccc(F)c1)C(=O)C1CC(=O)N(CCc2ccccc2)C1 (configuration not stated) | -2.73% |
| O=C(CCC1CCCN(C(=O)c2ccc(F)c(F)c2)C1)N1CCN(c2ccccn2)CC1 (configuration not stated) | 9.19% |

| Structure (SMILES) | inhibition |
| --- | --- |
| O=C(COC(=O)c1ncc(Cl)c(Cl)c1Cl)NC1CCS(=O)(=O)C1 (configuration not stated) | -20.7% |
| COc1ccccc1CCNC(=O)CN1C(=O)NC2(CCCC2)C1=O | -8.97% |
| CCCCN(C)CCCNC(=O)c1cc(-c2cccs2)nc2ccccc12 | 63.8% (active) |
| COc1ccc(Oc2c(Cl)cnn(-c3ccccc3)c2=O)cc1 | -11.4% |
| C=CCc1cc(C)ccc1OCCCn1ccnc1 | 36.6% |
| COC(=O)C1=C(C)Nc2ncnn2C1c1ccco1 (configuration not stated) | -1.94% |
| C=CS(=O)c1sc(Cl)c(N2CCOCC2)c1[N+](=O)[O-] (configuration not stated) | 69.9% (active) |
| Oc1c(C(c2ccccn2)N2CCOCC2)ccc2cccnc12 (configuration not stated) | 10.2% |
| COc1ccc(C(=O)COC(=O)COc2ccc(C)c(C)c2)cc1 | 4.19% |
| O=S(=O)(O)Oc1c[nH]c2ccccc12 | -8.75% |
| NC(=O)c1ccc(NC(=O)COC(=O)c2c3c(nc4ccccc24)/C(=C\c2ccc4c(c2)OCO4)CCC3)cc1 | 69.5% (active) |
| CCCC1(C(=O)OCC)NC(c2ccc(N(C)C)cc2)C2C(=O)N(c3ccc4c(c3)OCCO4)C(=O)C21 (configuration not stated) | -15% |
| O=C(CCc1ccccc1)Nc1ncc([N+](=O)[O-])s1 | 86.1% (active) |
| CN1CCc2ccccc2C1Cc1ccccc1NC(=O)c1sc2ccccc2c1Cl (configuration not stated) | 54.6% (active) |
| CCNS(=O)(=O)c1ccc(NC(=O)Nc2cccc(OC)c2)cc1 | -9.54% |
| NC(=O)C1(N2CCCCC2)CCN(C2CC(=O)N(Cc3ccc(N4CCCC4=O)cc3)C2=O)CC1 (configuration not stated) | 7.91% |
| CCSc1nc2sc3c(c2c(=O)n1-c1ccc(C)cc1)CCN(C)C3 | 21.6% |
| CCN1CCN(CCNC(=O)c2ccc3c(c2)NC(=O)/C(=C\c2ccc(OC)c(OC)c2)S3)CC1 | 11.8% |
| CC1(c2ccccc2)NC(=O)N(CC(=O)Nc2cc(Cl)ccc2N2CCOCC2)C1=O (configuration not stated) | 5.62% |
| CCOc1cc(C(=O)O)ccc1OCCOc1ccccc1 | 3.5% |
| Cc1cc(OCC(=O)NC2CCN(C)CC2)ccc1[N+](=O)[O-] | 49.2% |

| Structure (SMILES) | inhibition |
| --- | --- |
| CC1(C)Cc2c(C#N)c(SCc3nc4ccccc4[nH]3)nc(N3CCOCC3)c2CO1 | 23.1% |
| CCOc1ccccc1C1CC(c2ccc(Cl)cc2)Nc2nc(N)nn21 (configuration not stated) | 17.4% |
| c1ccc(COc2ccccc2CNCc2cccnc2)cc1 | 69.7% (active) |
| O=C(NCCc1csc(-c2ccccc2)n1)c1ccccc1F | 66.1% (active) |
| CC1(C)S[C@@H]2[C@H](N=CN3CCCCCC3)C(=O)N2[C@H]1C(=O)O | 4.45% |
| Cc1ccc(S(=O)(=O)N(C)C)cc1NC(=O)COC(=O)/C=C/c1cccs1 | -8.51% |
| COc1ccccc1OCCNC(=O)CCNC(=O)c1ccccc1Cl | -10.4% |
| CC(C)c1ccccc1OCC(O)CN(CC(O)COc1cccc2ccccc12)C(C)C (configuration not stated) | 57.2% (active) |
| COc1ccccc1C(=O)COC(=O)CSCC(=O)Nc1cc(C)on1 | -6.4% |
| CCC1CCC/C1=N\NC(=O)c1ccc(Cl)cc1 (configuration not stated) | -10.7% |
| O=c1[nH]c(CN2CCOCC2)nc2cc(Cl)ccc12 | -13.1% |
| CCCN(CC(=O)Nc1ccccc1OC)C(=O)CCC(=O)c1ccc(F)cc1 | 0.665% |
| CC(C(=O)NCC1CCCCC1)N(C)Cc1cccc(Cl)c1 (configuration not stated) | 10.6% |
| COC(=O)C1=CN(Cc2ccc(OC)cc2)C=C(C(=O)OC)C1c1ccc(O)c(OC)c1 | 11.3% |
| S=C(NCc1ccc(Cl)cc1)NC12CC3CC(CC(C3)C1)C2 | 57.1% (active) |
| c1ccc(Cc2ccc(OCCn3ccnc3)cc2)cc1 | 28.2% |
| COc1cccc(NC(=O)CN(C)C(=O)CSC(=S)N2CCCC2)c1 | -6.94% |
| Cc1ccc(C(C)(C)C)c(OCCCCN2CCCC2)c1 | 27.7% |
| COc1ccc(-n2nnnc2CNC(=O)c2ccc3ccccc3c2)cc1 | -2.55% |
| Cn1c(=O)n(C)c2cc(NS(=O)(=O)c3ccc(F)cc3)ccc21 | 2.2% |
